How the values were obtained:
[1] = system: Mus musculus; assay: Antiinflammatory activity against arachidonic acid-induced ear edema in Balb/C mouse at 300 ug/ear administered topically 1 hr before arachidonic acid challenge measured after 60 mins; type: functional
Method in brief: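 Topical application in 100 µL acetone (compound 300 µg, indomethacin 300 µg positive control, vehicle alone) to mouse ear; oedema induced with arachidonic acid (4 mg). Ear width measured with a micrometer screw gauge before and 60 min after induction. Oedema expressed as percentage of normal by comparing left and right ear widths. n = 4–8 per group.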

[2] = system: Ileum; assay: Muscle relaxant activity in potassium-depolarized guinea pig ileum assessed as inhibition of calcium-induced contraction at 10 uM; type: functional; conditions: Cavia porcellus
Method in brief: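 Isolated guinea-pig ileum depolarised with potassium; sustained contraction induced by calcium (2.5 mM). Test compounds at 1 × 10⁻⁵ M, with nifedipine 1 × 10⁻⁸ M as reference. Result expressed as % inhibition of the calcium contracture. Mean ± SEM, n = 6–12.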

[3] = system: RBL-2H3; assay: Antiinflammatory activity against calcium ionophore A23187-induced beta-hexosaminidase release from rat RBL2H3 cells at 10 uM after 30 mins; type: functional; conditions: RBL-2H3, 0.5 h
Method in brief: (§1)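 RBL-2H3 cells plated at 1 × 10⁵ cells/cm² in 24-well plates and allowed to adhere ≥3 h. Medium replaced with fresh medium containing calcium ionophore A23187 plus compound (0.3–50 µM range; DMSO 0.5% solvent control). Incubation 30 min, 37 °C, 5% CO₂. Supernatant β-hexosaminidase measured with p-nitrophenyl N-acetyl-glucosaminide in citrate pH 4.5 for 1 h at 37 °C, stopped with NaOH, read at 405 nm. Values are % of total (Triton X-100 lysate), spontaneous release subtracted. Triplicate.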

[4] = system: RBL-2H3; assay: Antiinflammatory activity against calcium ionophore A23187-induced beta-hexosaminidase release in rat RBL2H3 cells at 50 uM after 30 mins; type: functional; conditions: RBL-2H3, 0.5 h; method in brief: as §1
[5] = system: RBL-2H3; assay: Antiinflammatory activity against calcium ionophore A23187-induced beta-hexosaminidase release from rat RBL2H3 cells after 30 mins; type: functional, cell-based; method in brief: as §1
[6] = system: Ileum; assay: Muscle relaxant activity in potassium-depolarized guinea pig ileum assessed as inhibition of calcium-induced contraction at 10 nM; type: functional; conditions: Cavia porcellus
Method in brief: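 Isolated guinea-pig ileum, depolarised with potassium, in which calcium (2.5 mM) induced a sustained contraction. The agent was applied at 1 × 10^-8 M, and activity was expressed as percent inhibition of the calcium contracture. Values are given as mean with SEM, n = 6.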

Q: How did the “inhibition (INH)” value [1] turn out when `COc1ccc2c(c1)c(CC(=O)O)c(C)n2C(=O)c1ccc(Cl)cc1` [INDOMETHACIN] was run?
A: 50%

Q: What does the source list for `O[C@H]1c2ccccc2C[C@]1(Cc1ccccc1)C1=Cc2ccccc2C1`?
A: inhibition at 10 µM [2]: 18.9%; inhibition at 10 µM [3]: 45%; inhibition at 50 µM [4]: 96%; inhibition (INH) [1]: 45%; inhibition [5]: Dose-dependent effect

Q: `COC(=O)C1=C(C)NC(C)=C(C(=O)OC)C1c1ccccc1[N+](=O)[O-]` [NIFEDIPINE] was tested. Which inhibition at 0.01 µM [6] did it give?
A: 48.1%

Q: `O[C@H]1c2ccccc2C[C@@]1(Cc1ccccc1)C1=Cc2ccccc2C1` was tested. Which inhibition at 10 µM [2] did it give?
A: 36.4%

Q: What about the inhibition at 10 µM [3] of the same molecule?
A: 40%

Q: What about the inhibition at 50 µM [4] of the same molecule?
A: 75%

Q: What about the “inhibition (INH)” value [1] of the same molecule?
A: 59%

Q: What about the inhibition [5] of the same molecule?
A: Dose-dependent effect

Reference: ChEMBL document CHEMBL1156047, “Diastereoisomers of 2-benzyl-2, 3-dihydro-2-(1H-inden-2-yl)-1H-inden-1-ol: potential anti-inflammatory agents” (2009)
